This is a sample that favours compounds with a hit; in the whole collection about 3.2% have one here.
DAX1 inh-1 = DAX1 (NR0B1) inhibitors, primary screen, cell-based, HEK293, Gal4-DAX1, luciferase luminescence; Nuclear receptor subfamily 0 group B member 1 (Homo sapiens), P51843; HEK293 Gal4-DAX1 luciferase reporter; inhibition, % at 6.75 µM; 340,000 compounds, 0.99% hits; AID 504766, 2011;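 active = inhibition above the mean over all tested compounds plus 3 SD, cut at about 4.2% in these data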;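 note: 0% = DAX1-transfected cells with DMSO and 100% = empty-vector control cells with DMSO; inhibition shows as a rise in luminescence from relieved DAX1 repression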
Target sequence (P51843 207-470 limits assumed): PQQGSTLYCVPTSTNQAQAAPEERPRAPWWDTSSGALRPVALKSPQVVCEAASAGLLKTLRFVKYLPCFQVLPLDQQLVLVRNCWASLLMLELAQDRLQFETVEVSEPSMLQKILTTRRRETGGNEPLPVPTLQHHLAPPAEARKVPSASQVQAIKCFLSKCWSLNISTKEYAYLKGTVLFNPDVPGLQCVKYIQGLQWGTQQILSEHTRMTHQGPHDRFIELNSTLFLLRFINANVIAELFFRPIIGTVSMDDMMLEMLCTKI
JMJD2C inh = inhibitors of GASC-1 histone demethylase, primary screen, biochemical, fluorescence, DELFIA europium. GST-JMJD2C(1-420) H3K9me3 demethylation. inhibition, % at 2.35 µM. 330,000 compounds, 0.069% hits. AID 2099, 2009;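 active = more than half of a compound's replicate wells show inhibition beyond 50%, single wells judged on their own value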;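 note: signal counts dimethyl H3K9 product captured on neutravidin plate; 0% = median of DMSO wells and 100% = 0.3 times that DMSO median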
SMARCA2 act = SMARCA2 (BRM) function activators, primary screen, cell-based, luminescence, high throughput; MG213 cells, MMTV-luciferase reporter, dexamethasone, overnight; AID 652017, 2013; 370,000 compounds, 1% hits; activation, % at 9.1 µM; in the data active = activation above about 7.8%;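 note: 0% = vehicle wells and 100% = reference activator wells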
DAX1 inh-2 = DAX1 (NR0B1) inhibitors on StAR promoter, primary screen, cell-based, luminescence, SF-1 (NR5A1), full-length DAX-1; HEK293T StAR-luciferase reporter, SF-1/DAX-1 repression relief; inhibition, % at 6.8 µM; AID 652010, 2013; 370,000 compounds, 1.1% hits;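 active = inhibition above the mean over all tested compounds plus 3 SD, cut at about 3.6% in these data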;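 note: 0% = DAX-1 cells with DMSO and 100% = cells lacking DAX-1 with DMSO; higher inhibition means more luminescence from relief of DAX-1 repression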
NR2E3 ag-1 = inhibitors of NR2E3-RetCOR corepressor binding, primary screen, NR2E3 agonist project, biochemical, TR-FRET, GST-NR2E3, biotin-RetCOR | Photoreceptor-specific nuclear receptor (Homo sapiens), Q9Y5X4 | 1536-well | inhibition of corepressor binding, % at 4.78 µM | 320,000 compounds, 0.12% hits;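 active = percent inhibition above the cutoff of mean plus 3 SD of all tested compounds, set per screening campaign, cut at about 20% in these data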;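 note: 0% = DMSO wells and 100% = biotin wells as full block of FRET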
Target sequence (Q9Y5X4 whole entry, looked up): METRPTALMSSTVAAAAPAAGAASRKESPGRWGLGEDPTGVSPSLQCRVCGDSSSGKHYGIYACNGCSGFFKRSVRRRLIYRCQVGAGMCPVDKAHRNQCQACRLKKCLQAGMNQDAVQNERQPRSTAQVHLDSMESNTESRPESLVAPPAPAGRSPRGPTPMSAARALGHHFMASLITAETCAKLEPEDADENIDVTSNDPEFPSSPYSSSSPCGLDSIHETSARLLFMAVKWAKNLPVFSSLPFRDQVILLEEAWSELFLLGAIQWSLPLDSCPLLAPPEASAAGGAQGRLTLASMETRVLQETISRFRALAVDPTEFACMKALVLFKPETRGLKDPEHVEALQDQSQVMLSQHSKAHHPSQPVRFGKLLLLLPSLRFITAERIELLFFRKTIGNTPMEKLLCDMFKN
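System: GST-tagged NR2E3 plus biotinylated RetCOR corepressor; Buffer or medium: pH 7.5 Tris-based buffer; Probe or stimulus: RetCOR corepressor, biotinylated, 7 nM; Doses: compound at 4.8 µM, single dose; Schedule: 5 h incubation at 4 °C; Technique: time-resolved FRET; Evaluation: percent inhibition of TR-FRET ratio; Replication: one well per compound, singlicate testing.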
NR2E3 ag-2 = NR2E3 agonists in two-hybrid cells, primary screen, cell-based, luminescence, CHO-S, Gal4-NCOR/VP16-NR2E3; inhibition of corepressor binding, % at 3.98 µM; 360,000 compounds, 0.35% hits; AID 602229, 2012; Photoreceptor-specific nuclear receptor (Homo sapiens), Q9Y5X4; luciferase;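 active = inhibition above the mean of all tested compounds plus 3 SD, cut at about 70% in these data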;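 note: 0% = DMSO with NR2E3 transfected cells and 100% = cells lacking NR2E3 construct; higher means lower luciferase signal from less NR2E3 corepressor binding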
Numbers without * were called inactive; · = no result given.

SMILES | DAX1 inh-1 | JMJD2C inh | SMARCA2 act | DAX1 inh-2 | NR2E3 ag-1 | NR2E3 ag-2
CCCCC[C@H](C)N1C[C@@H](COCc2ccccc2)Oc2cc(N3CC[C@H](N(C)C)C3)ccc2S1(=O)=O | · | · | -0.3 | 1.0 | · | -13.9
O=S(=O)(/C=C/c1ccccc1)Nc1ccc(F)cc1 | -0.3 | -9.6 | -0.2 | -0.5 | 2.7 | -3.1
COC(=O)[C@]12C[C@H](CC(=O)NCc3ccc(OC)c(OC)c3)C(=O)N(Cc3ccco3)C1=C[C@H](C(C)(C)C)O[C@@H]2C | · | · | -1.0 | -0.1 | · | ·
O=C(CSc1nnc(C2COc3ccccc3O2)o1)NC1CCCCC1 (stereo not drawn) | 1.4 | -6.0 | -0.1 | 0.4 | -1.1 | -43.2
CC(C)(C)c1ccc(-n2ncc3c2CCCC3NC(=O)c2csnn2)cc1 (stereo not drawn) | -0.1 | 44.6 | -0.8 | -0.6 | 4.3 | -42.5
COC(=O)c1ccc(CN2CC3CC(c4ccccc4)N4CCCC34C2=O)cc1 (stereo not drawn) | · | · | -1.9 | -0.2 | · | ·
CCCC(=O)Nc1cc(Cl)ccc1C | 6.5* | 0.7 | -0.1 | 0.0 | -0.9 | 9.2
CCCn1nnnc1SCC(=O)NCc1ccc2c(c1)OCO2 | 0.6 | 62.3* | 2.7 | -0.7 | 0.8 | -4.9
Cc1ccc(C(=O)NCCCc2ccccc2)c(Cl)c1 | 5.1* | 3.4 | 3.5 | 2.0 | 0.5 | -136.0
O=C1CC(c2ccc3c(c2)OCCO3)Oc2ccccc21 (stereo not drawn) | 1.1 | -16.9 | 3.7 | 1.3 | 2.8 | -69.9
COc1ccc(C2CC(c3ccc(F)cc3)n3nc(NC(=O)c4ccco4)nc3N2)cc1 (stereo not drawn) | 4.8* | 18.6 | -1.6 | -0.6 | -1.1 | -38.0
COc1ccc(NC(=O)CCN2C(=O)c3ccccc3C2=O)c(OC)c1 | -0.5 | -22.6 | -2.6 | -0.4 | 4.0 | 18.2
Oc1c(/C=N/c2ccccn2)sc2ccccc12 | 4.7* | 5.6 | 1.1 | 1.0 | -4.4 | -33.2
CCOC(=O)C1=NN(c2cccc(Cl)c2)C2=NC(C)=C(C(=O)OC)C(c3cccs3)N12 (stereo not drawn) | 5.6* | -4.7 | -1.4 | -0.3 | 2.2 | -1.9
Cc1nn(-c2ccccc2)c2c1C(c1ccc(O)c(O)c1)N1C(=N2)C(Nc2ccccc2)=Nc2ccccc21 (stereo not drawn) | 4.3* | -29.6 | 0.0 | -0.2 | 1.2 | -6.5
Nc1ncnc2c1ncn2[C@@H]1O[C@H](CNCC#Cc2ccccc2)[C@@H](O)[C@H]1O | -0.9 | 54.0* | · | · | · | -5.1
O=C(CN1C(=O)c2ccccc2C1=O)c1ccccc1 | 0.0 | -0.3 | 3.3 | -0.1 | 4.3 | -17.8
COc1cccc(/C=N/Nc2ccc(Cl)nn2)c1OC | 5.6* | -1.6 | 1.9 | -0.7 | -0.8 | -36.9
CN(C)Cc1nc2ccccc2c(=O)n1Cc1nc(-c2cccc([N+](=O)[O-])c2)cs1 | -1.1 | 1.7 | -1.5 | -1.1 | -0.5 | -24.6
Cc1ccn(CCC(=O)N2CCc3ccccc32)n1 | 1.4 | 0.6 | 1.2 | 4.1* | -2.1 | -22.3
O=C(/C=C(\Nc1cccc(Cl)c1)c1ccccc1)c1ccccc1 | · | · | 4.0 | 3.7* | · | ·
O=C(NCCC1=CCCCC1)Nc1ccc2nsnc2c1 | 2.9 | 20.3 | 1.0 | 3.8* | 2.4 | -153.4
O=C(CCc1ccccc1)Nc1ccnn1C1CCN(C/C=C/c2ccccc2)CC1 | 0.2 | -23.1 | 2.9 | 1.6 | -0.2 | -35.0
O=C(/C=C/C=C/c1ccc2c(c1)OCO2)N1CCCCC1 | 5.3* | · | 4.2 | 1.6 | -6.1 | -82.7
Cc1ccc2c(c1)c1nc3ccccc3nc1n2C | 4.5* | 0.9 | 1.7 | 0.3 | 3.5 | -110.5
SMILES | DAX1 inh-1 | JMJD2C inh | SMARCA2 act | DAX1 inh-2 | NR2E3 ag-1 | NR2E3 ag-2
COc1cccc(C=NNc2nc3ccccc3s2)c1OC | 6.8* | · | 6.1 | 3.6* | · | -254.9
O=C(Nc1cccnc1Oc1ccc(Cl)cc1)c1cccc2ccccc12 | 6.0* | 5.4 | -5.7 | 0.2 | -2.2 | -9.1
COCCN(Cc1cc2cc(C)ccc2n2nnnc12)C(=S)Nc1ccc(C)cc1 | 4.6* | -25.0 | -2.1 | 0.4 | -1.3 | 4.1
CCOC(=O)Cc1csc(NC(=O)c2cc3ccccc3o2)n1 | -0.6 | 1.2 | 2.9 | 1.2 | 3.1 | -11.0
Cc1ccc2[nH]c(O)c(N=O)c2c1 | 4.9* | 0.9 | -2.0 | 0.2 | -3.3 | -11.8
CCN1CCN(C(=O)C2=CC(c3ccc(C)cc3)=NS(=O)(=O)N2C)CC1 | 4.5* | 3.9 | 0.1 | -2.0 | 2.0 | -6.7
COc1ccc(CCn2c(C)cc(C(=O)COC(=O)c3ccc(O)cc3O)c2C)cc1 | -0.1 | · | -4.7 | -4.5 | · | -17.7
NS(=O)(=O)c1cccc(C(=O)NC2CCSc3ccccc32)c1 (stereo not drawn) | 1.8 | -2.5 | -3.5 | 0.2 | 3.7 | -2.9
CN(C)c1ccc(Cn2c(=O)n(Cc3ccc(C(=O)NCC4COC4)cc3)c(=O)c3ccccc32)cc1 | · | · | -1.6 | -0.4 | · | ·
Cc1ccc(Nc2cc(C)nn2-c2nc(C)cc(=O)[nH]2)cc1 | -5.2 | 1.0 | · | · | -4.6 | 108.6*
COc1cccc(CNC(=O)C2CCN(S(=O)(=O)c3ccc4c(c3)CCC(=O)N4)CC2)c1 | 5.0* | -2.0 | -0.1 | -0.9 | -0.8 | -30.3
CCCN1Cc2cccc(C(=O)Nc3ccc4c(c3)OCCO4)c2C1=O | 4.6* | -0.3 | 0.5 | 0.5 | 4.5 | 0.3
O=C(CSc1ccccc1)NC1CCCCN(Cc2ccc(Cl)cc2)C1=O (stereo not drawn) | · | · | -3.8 | -0.8 | · | ·
CC1CCc2nn(CC(=O)N3CCc4ccccc43)cc2C1 (stereo not drawn) | 4.6* | 6.4 | 0.5 | 1.1 | -2.1 | 6.3
O=S1(=O)c2c(cccc2N2CC[C@H](O)C2)OCCCN1C1CC1 | · | · | 0.1 | -1.6 | · | ·
COc1ccc(C2=Nn3c(nnc3-c3cccnc3)SC2)cc1OC | 1.1 | -2.0 | -0.3 | -0.4 | -0.7 | 19.6
O=C1c2ccccc2C(Nc2cccnc2)N1Cc1ccccc1Cl (stereo not drawn) | 0.2 | -3.9 | -0.8 | 1.3 | 3.4 | -8.0
COc1ccc(OCc2cc(C(=O)N(C)Cc3cc(C4CC4)n[nH]3)no2)c(Cl)c1 | 1.5 | 10.2 | 4.7 | 4.2* | 2.8 | -101.8
Cn1c2ccc(F)cc2c2nc3ccccc3nc21 | 1.5 | 5.0 | 2.1 | 0.0 | -0.3 | -27.2
O=C(Nc1ccccn1)c1ccccc1 | 2.1 | · | -1.0 | 3.9* | · | -62.2
COc1ccc(NC(=S)NC(=O)c2ccc(Br)o2)cc1 | 0.7 | 1.2 | 2.7 | 1.2 | -0.2 | -56.5
Cc1ccc(S(=O)(=O)N(C)C)cc1NC(=O)c1ccc2ccccc2n1 | 1.8 | 4.1 | 1.1 | 0.1 | 1.9 | -53.9
OC(C#CCCN1CCCCC1)(c1ccccc1)C1CCCCC1 (stereo not drawn) | 5.0* | -8.0 | -1.6 | -0.3 | 3.0 | -38.5
O=C(CCS(=O)(=O)c1ccccc1)N(CCCN1CCOCC1)c1nc2c(F)cccc2s1 | -0.6 | -30.8 | 3.7 | 0.6 | 0.6 | -17.7
Cc1ccc(CNC(=O)c2cccc(OCc3c(C)noc3C)c2)cc1 | 6.8* | 7.4 | -3.3 | -0.9 | 1.9 | 0.3
